Laboratory results reported in ChEMBL document CHEMBL1139840, “Design and synthesis of glycoside inhibitors of glioma and melanoma growth” (2007).

How the values were obtained:
C6 = assay: Antimitotic activity against rat C6 cells by [3H]thymidine incorporation assay; format: functional; conditions: C6, 24 h, read-out: ID50 (the source's name)
Procedure, shortened: (§1)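 Cells seeded at 1 × 10⁴/well in DMEM with 10% FCS and left 6 h to attach, then serum-starved 36 h. Compounds added in DMEM with 1% FCS, in triplicate, for 24 h. A 6 h [³H]thymidine pulse (0.5 µCi/well) followed, then SDS lysis and scintillation counting. % inhibition was scaled between 10% FCS (high) and serum-free (low) controls. ID₅₀ came from sigmoidal fits of triplicate dose-response data.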

A-375 = assay: Antimitotic activity against human A375 cells by [3H]thymidine incorporation assay; format: functional; conditions: A-375, 24 h, read-out: ID50 (the source's name); procedure, shortened: as §1
[1] = Antimitotic activity against human U373 cells by [3H]thymidine incorporation assay; format: functional, U-373MG ATCC; conditions: U373 MG, read-out: ID50 (the source's name)
[2] = Antimitotic activity against rat stromal cells by [3H]thymidine incorporation assay; format: functional; conditions: read-out: ID50 (the source's name)

IC50 (C6) [µM]	IC50 (A-375) [µM]	IC50 [1] [µM]	IC50 [2] [µM]	SMILES
5.4	16	15.6		CCCCCCCC/C=C\CCCCCCCC(=O)N[C@H]1[C@@H](OCCCCCCCC)O[C@H](CO)[C@@H](O)[C@@H]1OS(=O)(=O)O
11	2.3	3.2		CCCCCCCCCCCCCCCCO[C@H]1O[C@H](COCC(CO)(CO)COS(=O)(=O)O)[C@@H](O)[C@H](O)[C@H]1NC(=O)CCCC
> 50	> 50	> 50		CCCCCCCCO[C@H]1O[C@H](CO)[C@@H](O)[C@H](O)[C@H]1NC(=O)c1ccccc1
1.3	4.8	4.6	10	CCCCCCCC/C=C\CCCCCCCCO[C@H]1O[C@H](CO)[C@@H](O)[C@H](O)[C@H]1NC(C)=O
8.6	9.3	6.7		CCCCC(=O)N[C@H]1[C@@H](OCCc2ccccc2)O[C@H](COCC(CO)(CO)COS(=O)(=O)O)[C@@H](O)[C@@H]1O
18.3	17	27.3		CCCCCCCCCCCCCCCCO[C@H]1O[C@H](COCC(CO)(CO)CO)[C@@H](O)[C@H](O)[C@H]1NC(=O)CCCC
> 50	> 50	> 50		CCCCCCCCO[C@H]1O[C@H](CO)[C@@H](O)[C@H](O)[C@H]1NC(C)=O
> 50	> 50	> 50		C=CCCC(=O)N[C@H]1[C@@H](OCCc2ccccc2)O[C@H](COS(=O)(=O)O)[C@@H](O)[C@@H]1O
	3.4	5.6		CCCCCCCCCCCCCCCCO[C@H]1O[C@H](COC[C@@H](O)CO)[C@@H](O)[C@H](O)[C@H]1NC(=O)CCCC
> 50	> 50	> 50		CCCCC(=O)N[C@H]1[C@@H](OCCc2ccccc2)O[C@H](COCC(O)CO)[C@@H](O)[C@@H]1O (mixture of isomers)
12	6	13.3		CCCCCCCC/C=C\CCCCCCCC(=O)N[C@H]1[C@@H](OCCCCCCCC)O[C@H](CO)[C@@H](O)[C@@H]1O
> 50	> 50	> 50		CC(=O)N[C@H]1[C@@H](OCCCCc2ccccc2)O[C@H](CO)[C@@H](O)[C@@H]1O
> 50	> 50	> 50		CC(=O)N[C@H]1[C@@H](OCc2ccccc2)O[C@H](CO)[C@@H](O)[C@@H]1O
5.6	15.6	12.6		CCCCCCCC/C=C\CCCCCCCC(=O)N[C@H]1[C@@H](OCCCCCCCC)O[C@H](COS(=O)(=O)O)[C@@H](O)[C@@H]1O
13	29.3	> 50		CCCCCCCCCCCCCCCCO[C@H]1O[C@H](CO)[C@@H](O)[C@H](O)[C@H]1NC(C)=O
	2.2	4.9		CCCCCCCCCCCCCCCCO[C@H]1O[C@H](COC[C@H](O)CO)[C@@H](O)[C@H](O)[C@H]1NC(=O)CCCC
22.6	7.2	33		C=CCCC(=O)N[C@H]1[C@@H](OCCCCCCCCCCCCCCCC)O[C@H](CO)[C@@H](O)[C@@H]1OS(=O)(=O)O
2.6	9.3	3.3		CCCCCCCCCCCCCCCCO[C@H]1O[C@H](COCC(O)CO)[C@@H](O)[C@H](O)[C@H]1NC(=O)CCCCCCCCCCCCCCC (mixture of isomers)
> 50	> 50	> 50		C=CCCC(=O)N[C@H]1[C@@H](OCCc2ccccc2)O[C@H](CO)[C@@H](O)[C@@H]1OS(=O)(=O)O
	3	4.6		CCCCCCCCCCCCCCCCO[C@H]1O[C@H](COCC(O)CO)[C@@H](O)[C@H](O)[C@H]1NC(=O)CCCC (stereo not given in full)
> 50	> 50	> 50		C=CCCC(=O)N[C@H]1[C@@H](OCCc2ccccc2)O[C@H](CO)[C@@H](O)[C@@H]1O
> 50	> 50	> 50		C=CCCC(=O)N[C@H]1[C@@H](OCCCCCCCCCCCCCCCC)O[C@H](CO)[C@@H](O)[C@@H]1O
13	0.6	13	40	CCCCCCCC/C=C\CCCCCCCCO[C@H]1O[C@H](COS(=O)(=O)O)[C@@H](O)[C@H](O)[C@H]1NC(C)=O
11.9	13.3	20.6		CCCCCCCC/C=C\CCCCCCCC(=O)N[C@H]1[C@@H](OCCCCCCCC)O[C@H](COCC(CO)(CO)CO)[C@@H](O)[C@@H]1O
12.3	2.1	9.6		CCCCCCCC/C=C\CCCCCCCCO[C@H]1O[C@H](CO)[C@@H](O)[C@H](OS(=O)(=O)O)[C@H]1NC(C)=O
> 50	> 50	> 50		CC(=O)N[C@H]1[C@@H](OCCc2ccccc2)O[C@H](CO)[C@@H](O)[C@@H]1O
> 50	> 50	> 50		CCCCC(=O)N[C@H]1[C@@H](OCCc2ccccc2)O[C@H](COCC(CO)(CO)CO)[C@@H](O)[C@@H]1O
